OXTR agonist = activates the human oxytocin receptor | P30559 | CHO-OTR cells, Fluo-8 calcium fluorescence; normalized: DMSO 0%, oxytocin 100% | activation, % at 3 µM | actives 0.32% (n = 320,000) | AID 2435;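 active means activation above the mean of all tested compounds plus 3 SD, cutoff set per screening run, cut at about 20% in these data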;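 further: peak over basal fluorescence ratio from a 100 s FLIPR kinetic read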
TRPML3 ag = human mucolipin-3 channel agonism | activation, % at 3 µM | HEK293 TRPML3-YFP, Fluo-8 calcium fluorescence; 100% = the carbachol control signal | AID 1448 | actives 0.29% (n = 220,000);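 active means activation above its plate's cutoff, the mean activation of the plate's test wells plus 3 SD, cut at about 12% in these data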
Target sequence (Q8TDD5 whole entry, looked up): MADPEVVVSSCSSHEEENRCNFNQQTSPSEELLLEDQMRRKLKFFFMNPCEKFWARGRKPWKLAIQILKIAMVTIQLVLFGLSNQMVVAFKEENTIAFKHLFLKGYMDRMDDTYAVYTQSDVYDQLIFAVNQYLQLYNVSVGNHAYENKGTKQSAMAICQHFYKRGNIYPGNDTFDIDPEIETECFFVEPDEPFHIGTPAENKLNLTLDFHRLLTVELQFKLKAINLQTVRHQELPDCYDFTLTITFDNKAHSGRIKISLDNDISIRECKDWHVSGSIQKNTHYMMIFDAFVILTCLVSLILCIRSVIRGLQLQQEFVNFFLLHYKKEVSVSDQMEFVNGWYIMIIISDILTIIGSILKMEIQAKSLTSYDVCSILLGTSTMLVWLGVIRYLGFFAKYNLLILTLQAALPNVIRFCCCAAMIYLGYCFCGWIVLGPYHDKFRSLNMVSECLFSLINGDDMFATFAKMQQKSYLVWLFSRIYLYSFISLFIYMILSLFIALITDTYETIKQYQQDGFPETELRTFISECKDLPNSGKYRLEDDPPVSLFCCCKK
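Material: TRPML3-YFP stable HEK293 cells | Dosing: One concentration, 3 µM nominal, 0.3% DMSO | Timing: 125 s total fluorescence read per well | Technique: Fluo-8 calcium dye fluorescence, ex 470-495, em 515-575 nm | Measure: Percent activation from peak-to-basal fluorescence ratio, scaled between DMSO and carbachol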
V1R ag counter = activates human V1a receptor in oxytocin agonist counter-screen | P37288 | activation, % at 3 µM | CHO-V1R cells, Fluo-8 calcium fluorescence, agonist mode; 0% DMSO, 100% 3 nM vasopressin | AID 2797 | actives 0.25% (n = 320,000);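 active means activation above the mean activation of all tested compounds plus 3 SD, per screening run, cut at about 20% in these data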;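 further: signal is peak over basal fluorescence ratio across a 100 second FLIPR read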
OXTR potentiate = human OXTR potentiation; P30559; CHO-OTR cells, Fluo-8 calcium fluorescence, potentiator mode; 0% = oxytocin EC15, 100% = EC100; activation, % at 3 µM; actives 0.061% (n = 320,000); AID 2445;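 active means activation above that plate's cutoff, the mean activation of tested compounds plus 3 SD, cut at about 6.6% in these data, passing the limit was not always enough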
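Replication – single well per compound, singlicate · Assay system – CHO cell line stably expressing human OTR · Timing – 6 min pre-incubation, 100 s read · Measure – normalized max/min fluorescence ratio, % activation · Doses – 3.0 µM, one dose · Detection – Fluo-8 calcium dye fluorescence · Probe or stimulus – oxytocin near EC15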
TRPN1 ag = agonists of zebrafish TRPN1 channel; activation, % at 3 µM; actives 0.18% (n = 220,000); HEK293 zebrafish TRPN1-YFP, Fluo-8 calcium fluorescence; 100% = response to 87 µM carbachol;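 active means activation above its plate's cutoff, the mean activation of test wells on that plate plus 3 SD, cut at about 19% in these data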
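Assay system: Zebrafish TRPN1-YFP in HEK293 cells | Incubation: Dye loading 1 h at 37 °C, then 30 min room temperature | Measured by: Kinetic Fluo-8 fluorescence, ex 470-495, em 515-575 nm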
Of the large screens only hits and unclear results are named; the others gave an inactive call. In the library only some 0.55% were active in any assay of this set; here they are far more common.

COc1cc(/C=C2/SC(=S)N(Cc3ccccc3)C2=O)ccc1O	OXTR agonist 27.6, V1R ag counter 36.3 (no result: TRPML3 ag, TRPN1 ag)
Cc1ccc(NC(=O)CSC2=C(C#N)C(c3ccco3)CC(=O)N2)cc1 (stereo not drawn)	none
CCOc1nc(C)cc(C)c1S(=O)(=O)c1cccc(C)c1	none
CC1C/C(=C/c2cccn2C)C(=O)/C(=C/c2cccn2C)C1 (stereo not drawn)	OXTR agonist 58.1, V1R ag counter 78.5
CN1CCN(c2ccc(C(F)(F)F)cc2NC(=O)Nc2ccccc2)CC1	OXTR agonist 34.4, V1R ag counter 32.5 (no result: TRPML3 ag, TRPN1 ag)
O=C(/C=C/c1ccc(N2CCC(c3ccccc3)=N2)cc1)c1ccccc1	OXTR agonist 74.9, V1R ag counter 107.8
CCOC(=O)C1CCN(S(=O)(=O)c2ccc(C)cc2)CC1	none
CC(=O)N1CCc2cc(S(=O)(=O)Nc3cccc(C(F)(F)F)c3)ccc21	none
COc1nc(C)cc(C)c1S(=O)(=O)c1ccccc1C	none (no result: TRPML3 ag, TRPN1 ag)
Cc1ccc(S(=O)(=O)N2[C@@H](c3ccccc3F)C(C(=O)O)=CC[C@H]2c2ccc3c(c2)OCO3)cc1	none (no result: TRPML3 ag, TRPN1 ag)
Cc1onc(-c2ccccc2)c1C(=O)NNC(=S)NC(=O)c1ccc(Br)cc1	OXTR agonist 73.1, V1R ag counter 65.8, TRPN1 ag 23.4
CC(=O)N1CCN(c2ccccc2NC(=O)COc2ccccc2C)CC1	none
CCCCN1C(=O)/C(=C/C=C2/CC(C)(C)CN2C)SC1=S	OXTR agonist 51.6, TRPML3 ag 14.0, V1R ag counter 65.6, TRPN1 ag 26.1
Oc1ccc(Cl)cc1/C=N/c1nccs1	none
Cc1onc(-c2ccccc2)c1C(=O)NNC(=S)NC(=O)c1ccc(Cl)cc1Cl	OXTR agonist 101.9, V1R ag counter 101.5
Cc1ccccc1C(=O)NNC(=S)NC(=O)c1ccc(Cl)cc1Cl	OXTR agonist 73.5, TRPML3 ag 56.6, V1R ag counter 84.6, TRPN1 ag 71.7
COCC(=O)Oc1c(S(=O)(=O)c2ccccc2)c(C)nn1C(C)(C)C	none (no result: TRPML3 ag, TRPN1 ag)
CCOC(=O)c1ccc(NC(=S)N2CCSC2c2ccc(Cl)cc2)cc1 (stereo not drawn)	OXTR agonist 37.5, V1R ag counter 39.0
Cc1ccc(CNC(=O)Cn2nnc(C(=O)Nc3cccc(C)c3C)c2N)cc1	none (no result: TRPML3 ag, TRPN1 ag)
O=C1/C(=C\c2cc([N+](=O)[O-])ccc2O)SC(=S)N1Cc1ccc(Cl)cc1	OXTR agonist 96.2, V1R ag counter 66.9 (no result: TRPML3 ag, TRPN1 ag)
CCOc1ccc(N=C2NC(=O)S/C2=C\c2ccc(Cl)cc2)cc1	none
COc1cc(/C=C2\SC(=S)N(C(C(=O)O)c3ccccc3)C2=O)ccc1O (stereo not drawn)	OXTR agonist 33.1, TRPML3 ag 27.1, V1R ag counter 49.0, TRPN1 ag 40.3
CC1=Nc2ccccc2/C1=C/c1sc(=N)n(-c2nccs2)c1O	OXTR agonist 22.9, V1R ag counter 25.7
NNC(=S)NCc1ccc2c(c1)OCO2	none
COc1ccc(C2SCCN2C(=S)Nc2cccc(C(F)(F)F)c2)cc1 (stereo not drawn)	OXTR agonist 39.0, V1R ag counter 22.0
CCN(CC)c1ccc(/C=C(/C#N)c2nc3ccccc3[nH]2)c(OC(C)C)c1	OXTR agonist 51.4, TRPML3 ag 15.0, V1R ag counter 43.8, TRPN1 ag 23.8
O=C(Nc1ncc(S(=O)(=O)c2ccc([N+](=O)[O-])cc2)s1)c1ccccc1F	OXTR agonist 33.0, V1R ag counter 41.4
Cc1ccc(/C=N/NC(=O)C(C)Oc2ccccc2[N+](=O)[O-])s1 (stereo not drawn)	none
COc1cc(/C=C2\CC/C(=C\c3ccc(OCCO)c(OC)c3)C2=O)ccc1OCCO	OXTR agonist 30.5, TRPML3 ag 26.6, V1R ag counter 42.9, TRPN1 ag 49.8
CCC(=O)c1ccc(OC(=O)c2ccc(Br)o2)cc1	OXTR agonist 34.7, V1R ag counter 44.2
